Source: paper PMC3579501 (Transplantation, 2011)
Where “and” joins values, the source holds several entries; their conditions need not be identical. Equal entries are not always repeated. Where two headings read alike, the source gives them in different places. Marks after values point to notes of the source that are not given here.

Legend:
[1] = cited from earlier work
[2] = CYP3A5*3/*3 compared to *1/*1 or *1/*3; cited from earlier work
[3] = format: in vivo, human
In short: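 Log of trough (ng/mL) divided by total daily dose (mg/kg), from up to 24 troughs per patient over 6 months, fitted by general linear model. Time posttransplant (1–24) was categorical, with a covariance structure for repeated measures. Clinical factors were retained at backward-selection F-test p<0.15. Variants were tested one at a time (additive model, Toeplitz covariance), adjusted for center and retained factors. Significance was set at FDR 20%, effective m=2110.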

[4] = format: in vivo, human; remark: listed apart in the source
In short: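 Uses the first log-transformed dose-normalized trough, taken within 4 days posttransplant. Variants and clinical factors were analysed by multiple linear regression with stepwise variable selection. Effect estimates and standard errors were taken from the final model. Age was mean-centered at 50.2 years. Center p-value is from the overall F-test.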

CYP3A5 = conditions: cited from earlier work
[5] = format: in vivo, human; remark: listed apart in the source
In short: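 Adult kidney or kidney-pancreas recipients on tacrolimus with mycophenolate and steroids, with or without induction. Whole-blood troughs were drawn before an oral dose: two per week in weeks 1–8 and two per month in months 3–6. Measurement was mostly by LC-MS. Doses were adjusted to center targets, generally 8–12 ng/mL (months 0–3) and 6–10 ng/mL (months 4–6). Dose-normalized trough = trough/daily dose (mg/kg). AA and non-AA were compared by Wilcoxon-Mann-Whitney.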

[6] = African American (n=144), over the first 6 months
[7] = nonAfrican American (n=551), over the first 6 months

C=CC[C@@H]1/C=C(\C)C[C@H](C)C[C@H](OC)[C@H]2O[C@@](O)(C(=O)C(=O)N3CCCC[C@H]3C(=O)O[C@H](/C(C)=C/[C@@H]3CC[C@@H](O)[C@H](OC)C3)[C@H](C)[C@@H](O)CC1=O)[C@H](C)C[C@@H]2OC [tacrolimus, Tacrolimus]
Subjects achieving the trough target ([1]; control group): 29.1% | Subjects achieving the trough target ([1]; genotype adapted dosing): 43.2% | Intersubject pharmacokinetic variability in area under the curve, higher [2]: 41.1% | Reduction in log transformed dose-normalized trough ([3]; AA race relative to non-AAs): 0.04 | Increase in dose-normalized trough ([3]; CYP3A4 (rs7801671, rs12114000, rs2687117), CYP3A7 (rs2687080, rs776740), CYP3A5 (rs10264272) variants, adjusted for rs776746): 20–32% | Increase in log transformed dose-normalized troughs ([3]; calcium channel blocker (CCB) use): 0.03 | Increase in log transformed dose-normalized troughs ([3]; diabetes): 0.12 | Increase in log transformed dose-normalized troughs ([3]; male gender): 0.17 | Reduction in log transformed dose-normalized troughs ([3]; one A allele (CYP3A5*1, rs776746)): 36% | Effect on log transformed dose-normalized troughs (estimate ± SE) ([3]; one A allele (CYP3A5*1, rs776746), adjusted for clinical factors): −0.44±0.03 | Increase in log transformed dose-normalized troughs ([3]; one allele of CYP3A4 (rs7801671, rs12114000, rs2687117), CYP3A7 (rs2687080, rs776740), CYP3A5 (rs10264272) variants, adjusted for rs776746): 0.18–0.28 | Reduction in log transformed dose-normalized troughs ([3]; two A alleles (CYP3A5*1, rs776746)): 59% | Effect on log transformed dose-normalized first trough (Estimate ± SE) ([4]; African American subjects only, Diabetes): 0.45 ± 0.12 | Effect on log transformed dose-normalized first trough (Estimate ± SE) ([4]; African American subjects only, rs776746 (CYP3A5)): −0.25 ± 0.08 | Effect on log transformed dose-normalized first trough (Estimate ± SE) ([4]; African American subjects only, rs2072374 (CNAP1)): −0.45 ± 0.17 | Effect on log transformed dose-normalized first trough (Estimate ± SE) ([4]; African American subjects only, rs2239393 (COMT)): −0.19 ± 0.08 | Effect on log transformed dose-normalized first trough (Estimate ± SE) ([4]; African American subjects only, rs2280789 (CCL5)): 0.23 ± 0.10 | Effect on log transformed dose-normalized first trough (Estimate ± SE) ([4]; African American subjects only, rs2288648 (FASTK)): −0.41 ± 0.17 | Effect on log transformed dose-normalized first trough (Estimate ± SE) ([4]; African American subjects only, rs3136228 (MSH6)): −0.20 ± 0.08 | Effect on log transformed dose-normalized first trough (Estimate ± SE) ([4]; African American subjects only, rs12114000 (CYP3A4)): 0.38 ± 0.11 | Effect on log transformed dose-normalized first trough (Estimate ± SE) ([4]; Non-African American subjects only, Age in years, mean-centered at 50.2 years): 0.010 ± 0.002 | Effect on log transformed dose-normalized first trough (Estimate ± SE) ([4]; Non-African American subjects only, Diabetes): 0.21 ± 0.06 | Effect on log transformed dose-normalized first trough (Estimate ± SE) ([4]; Non-African American subjects only, rs4926 (SERPING1)): −0.12 ± 0.04 | Effect on log transformed dose-normalized first trough (Estimate ± SE) ([4]; Non-African American subjects only, rs17567 (EPS15)): 0.12 ± 0.05 | Effect on log transformed dose-normalized first trough (Estimate ± SE) ([4]; Non-African American subjects only, rs776746 (CYP3A5)): −0.31 ± 0.07 | Effect on log transformed dose-normalized first trough (Estimate ± SE) ([4]; Non-African American subjects only, rs1800822 (FMO3)): 0.20 ± 0.09 | Effect on log transformed dose-normalized first trough (Estimate ± SE) ([4]; Non-African American subjects only, rs2239393 (COMT)): −0.07 ± 0.04 | Effect on log transformed dose-normalized first trough (Estimate ± SE) ([4]; Non-African American subjects only, rs2608555 (GAN)): 0.17 ± 0.04 | Effect on log transformed dose-normalized first trough (Estimate ± SE) ([4]; Non-African American subjects only, rs3135506 (APOA5)): −0.23 ± 0.08 | Effect on log transformed dose-normalized first trough (Estimate ± SE) ([4]; Non-African American subjects only, rs3734354 (SIM1)): 0.20 ± 0.06 | Effect on log transformed dose-normalized first trough (Estimate ± SE) ([4]; all subjects model, Age in years, mean-centered at 50.2 years): 0.008 ± 0.002 | Effect on log transformed dose-normalized first trough (Estimate ± SE) ([4]; all subjects model, Diabetes): 0.23 ± 0.05 | Effect on log transformed dose-normalized first trough (Estimate ± SE) ([4]; all subjects model, rs3448 (GPX1)): 0.07 ± 0.04 | Effect on log transformed dose-normalized first trough (Estimate ± SE) ([4]; all subjects model, rs4926 (SERPING1)): −0.09 ± 0.04 | Effect on log transformed dose-normalized first trough (Estimate ± SE) ([4]; all subjects model, rs13321 (TNC)): 0.06 ± 0.04 | Effect on log transformed dose-normalized first trough (Estimate ± SE) ([4]; all subjects model, rs17567 (EPS15)): 0.10 ± 0.04 | Effect on log transformed dose-normalized first trough (Estimate ± SE) ([4]; all subjects model, rs776746 (CYP3A5)): −0.33 ± 0.05 | Effect on log transformed dose-normalized first trough (Estimate ± SE) ([4]; all subjects model, rs2072374 (CNAP1)): −0.08 ± 0.04 | Effect on log transformed dose-normalized first trough (Estimate ± SE) ([4]; all subjects model, rs2239393 (COMT)): −0.28 ± 0.08 | Effect on log transformed dose-normalized first trough (Estimate ± SE) ([4]; all subjects model, rs2608555 (GAN)): 0.15 ± 0.04 | Effect on log transformed dose-normalized first trough (Estimate ± SE) ([4]; all subjects model, rs2687117 (CYP3A4)): 0.26 ± 0.08 | Effect on log transformed dose-normalized first trough (Estimate ± SE) ([4]; all subjects model, rs3135506 (APOA5)): −0.23 ± 0.07 | Effect on log transformed dose-normalized first trough (Estimate ± SE) ([4]; all subjects model, rs3734354 (SIM1)): 0.19 ± 0.06 | Effect on log transformed dose-normalized first trough (Estimate ± SE) ([4]; all subjects model, rs4646312 (COMT)): 0.22 ± 0.08 | Fraction metabolized through CYP3A5 (CYP3A5; hepatic enzymes from CYP3A5*1 allele carriers): 60% | Intrinsic tacrolimus clearance of CYP3A5 enzyme relative to CYP3A4 (CYP3A5; in vitro): twice | Median trough ([5]; AAs, remained despite 60% higher doses (Figure 1)): < 8 ng/mL | Trough concentration, median (interquartile range) [5, 6]: 6.2 (4.4–8.4) ^d ng/mL | Trough dose-normalized, median (interquartile range) [5, 6]: 68.3 (46.1–103.6) ^d ng/ml per mg/kg/day | Subjects with first trough <8 ng/mL ([5]; African Americans): 96.6% | First trough concentration (week one posttransplant), median (interquartile range) ([5]; African Americans, daily dose 4.0 (4.0–5.0) mg/day): 2.1 (1.2–3.5) ng/mL | Dose-normalized trough, median (interquartile range) ([5]; CYP3A5*1/*1 genotype): 54.3(37.9–80.3) ng/mL per mg/kg | Trough concentration, median (interquartile range) ([5]; CYP3A5 *1/*1 genotype (rs776746)): 5.8(4.1–7.9) ng/mL | Dose-normalized trough, median (interquartile range) ([5]; CYP3A5 *1/*3 genotype): 77.8(53.1–114.6) ng/mL per mg/kg | Trough concentration, median (interquartile range) ([5]; CYP3A5 *1/*3 genotype (rs776746)): 7.1(5.1–9.3) ng/mL | Dose-normalized trough, median (interquartile range) ([5]; CYP3A5 *3/*3 genotype): 141.1(91.7–214.5) ng/mL per mg/kg | Trough concentration, median (interquartile range) ([5]; CYP3A5 *3/*3 genotype (rs776746)): 8.4(6.5–10.5) ng/mL | Trough dose-normalized, median (interquartile range) ([5]; all subjects (n=695), over the first 6 months): 116.5 (70.7–186.3) ng/ml per mg/kg/day | Trough concentration, median (interquartile range) ([5]; all subjects (n=695), over the first 6 months, whole blood, oral dosing): 7.9 (5.9–10.1) ng/mL | Trough concentration, median (interquartile range) ([5]; center 1, 6 month study period): 9.5 (8.0–11.4) ng/mL | Trough concentration, median (interquartile range) ([5]; center 2, 6 month study period): 10.5 (7.4–13.0) ng/mL | Trough concentration, median (interquartile range) ([5]; center 3, 6 month study period): 7.9 (6.1–10.1) ng/mL | Trough concentration, median (interquartile range) ([5]; center 4, 6 month study period): 9.7 (7.5–12.2) ng/mL | Trough concentration, median (interquartile range) ([5]; center 5, 6 month study period): 8.9 (7.1–10.6) ng/mL | Trough concentration, median (interquartile range) ([5]; center 6, 6 month study period): 9.1 (7.0–11.3) ng/mL | Trough concentration, median (interquartile range) ([5]; center 7, 6 month study period): 6.6 (4.7–8.7) ng/mL | First trough concentration ([5]; measured within 4 days after transplantation, in most subjects): < 5 ng/mL | Troughs achieved ([5]; non-AA group, quickly achieved (Figure 1)): > 8 ng/mL | Subjects with first trough <8 ng/mL ([5]; non-African Americans): 73.9% | First trough concentration (week one posttransplant), median (interquartile range) ([5]; non-African Americans, daily dose 4.0 [4.0–6.0] mg/day): 5.0 [3.1–8.2] ng/mL and 5.0 (3.1–8.2) ng/mL | Trough concentration, median (interquartile range) [5, 7]: 8.3 (6.4–10.4) ng/mL | Trough dose-normalized, median (interquartile range) [5, 7]: 131.4 (83.0–201.8) ng/ml per mg/kg/day | Median trough lower in AA than in non-AA recipients ([5]; over the 6 month study period, AAs on 60% higher median daily dose): 2.1 ng/mL
